TbMetRS inhib: Trypanosoma brucei MetRS inhibition | purified T. brucei MetRS, ATP depletion, Kinase-Glo luminescence | inhibition, % at 11.9 µM | 0.4% of 360,000 active | AID 624268;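 active = inhibition above a per-plate cutoff of the control wells' mean inhibition plus 3 SD, cut at about 5.5% in these data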;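 note: 0% = DMSO wells median and 100% = median of wells with control inhibitor compound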
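Dosing: 11.9 µM single point; system: parasite MetRS enzyme; technique: luminescence of leftover ATP; times: 15 min enzyme-compound preincubation, 2 h reaction, 10 min detection, 25 °C; replicates: each compound tested once; read-out basis: percent inhibition relative to median high and low control wells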
eIF4E 4G PPI: inhibitors of eIF4E and eIF4G interaction in translation initiation | P63073+Q04637 | TR-FRET eIF4E-eIF4GI(517-606) binding, 2 h | inhibition, % at 21.7 µM | 0.37% of 220,000 active | AID 782;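 note: 0% = full FRET control wells and 100% = background wells lacking eIF4GI fragment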
p47phox inh: blocks human p47phox regulatory protein of NADPH oxidases; p47phox/p22phox peptide binding, fluorescence polarization, 2 h; inhibition, % at 24.7 µM; 0.53% of 220,000 active;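 note: 0% = p47phox with labelled peptide and 100% = labelled peptide alone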
SUMO HTRF inh: blocks human SUMOylation mediated by UBC9; HTRF SUMOylation assay, SAE1/SAE2 + UBC9, in vitro; 0.36% of 290,000 active; inhibition, % at 35 µM; AID 2006; P63279; in the data active = inhibition above about 50%, passing the limit was not always enough
Target sequence (P63279 whole entry, looked up): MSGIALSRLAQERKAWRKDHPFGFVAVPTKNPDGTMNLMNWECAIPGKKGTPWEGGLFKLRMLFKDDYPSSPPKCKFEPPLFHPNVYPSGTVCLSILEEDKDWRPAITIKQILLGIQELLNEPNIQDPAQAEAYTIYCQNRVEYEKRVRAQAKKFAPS
14-3-3 Bad PPI: disrupts binding of bovine 14-3-3 zeta to phospho-Bad peptide; P63103; TR-FRET 14-3-3zeta/Dy647-pBad peptide displacement, 1 h; inhibition, % at 21.7 µM; 0.71% of 220,000 active;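 active = inhibition above about 70%, limit read from the data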;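 note: 0% = full 14-3-3 plus peptide FRET controls and 100% = background without 14-3-3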
Target sequence (P63103 whole entry, looked up): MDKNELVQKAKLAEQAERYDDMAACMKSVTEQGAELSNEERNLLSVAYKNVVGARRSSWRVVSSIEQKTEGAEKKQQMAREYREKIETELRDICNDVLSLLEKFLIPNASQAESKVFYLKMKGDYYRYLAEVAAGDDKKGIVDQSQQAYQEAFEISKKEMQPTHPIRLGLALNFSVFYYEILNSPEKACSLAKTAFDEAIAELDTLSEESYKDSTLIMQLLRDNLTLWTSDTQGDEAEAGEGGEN
p97 inhibitor: blocks human p97 ATPase activity. AID 1481. recombinant p97 ATPase, Kinase-Glo ATP luminescence, 3 h. inhibition, % at 8 µM. 0.42% of 220,000 active. P55072; in the data active = inhibition above about 15%;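 note: 0% = DMSO vehicle and 100% = wells lacking enzyme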
Active calls of the source: *; . = no result given; + = active, no number; [ ] = dose if it differs, or a comment. A selection: hits, their analogues and other compounds. The true share with any hit is near 1.6%.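 Rule for the calls, unless noted: active = inhibition above about 30% (limit read from the data); inactive = the rest.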

SMILES	TbMetRS inhib	eIF4E 4G PPI	p47phox inh	SUMO HTRF inh	14-3-3 Bad PPI	p97 inhibitor
Cc1cc(C)n2c(=S)[nH]nc2n1	-1.0	14.8	39.8*	19.1	29.7	5.0
CCc1ccc(Nc2ccc3nonc3c2[N+](=O)[O-])cc1	-0.8	.	.	.	.	.
O=C(Nc1nc2c(Cl)cccc2s1)c1ccc([N+](=O)[O-])o1	-0.5	.	.	15.4	.	.
CN(C)C(CNC(=O)CCCN1C(=O)c2cccc3cccc(c23)C1=O)c1ccccc1 (centres undefined)	-0.4	.	.	15.0	.	.
O=[N+]([O-])c1ccc(N/N=C\c2cccn2-c2ccccc2)nc1	-0.8	16.3	38.0*	5.9	-0.5	1.9
C=CCNCc1cccn1-c1sc2c(c1C#N)CCCC2	-0.5	-1.5	-18.5	-8.2	70.7*	-1.2
CN1CCN(C(=O)C23CC4CC(C2)CC(c2ccccc2)(C4)C3)CC1	-0.5	2.6	.	25.2	0.2	1.5
O=C(CCCCC(=O)NNC(=O)COc1ccccc1)NNC(=O)COc1ccccc1	-0.8	.	.	16.2	.	.
COC(=O)[C@]12CCCCC=C1N(Cc1ccc3c(c1)OCO3)C(=O)[C@H](CC(=O)N1CCN(C(=O)C3CC3)CC1)C2	-0.6	.	.	.	.	.
CCOC(=O)Cn1c(=NC(=O)c2sc3ccccc3c2Cl)sc2cc(S(N)(=O)=O)ccc21	-0.3	12.6	11.1	.	79.2*[fluorescence artefact?]	-0.5
COC(=O)C[C@@H]1CC[C@H](NC(=O)Nc2ccc(OC)cc2)[C@@H](CO)O1	-0.6	.	.	.	.	.
COc1ccc2c(c1)c(=O)oc1c(C)c(OCc3cc(C(=O)O)oc3C)ccc12	-1.3	12.1	-22.3	69.9*	3.8	7.3
Cc1cc(C)n2nc(C(=O)OCC(=O)Nc3cc(S(=O)(=O)N4CCOCC4)ccc3Cl)nc2n1	-0.3	.	.	.	.	.
CCOc1ccccc1OCCCCCc1c(C)n[nH]c1C	0.1	46.7*	-11.7	3.4	32.9	-9.8
Cc1ccc(-n2c(C)nn(CC#N)c2=O)cc1	-0.9	-1.3	-3.5	9.3	86.7*	1.8
Cc1ccc(-n2c(O)c(C=NCc3ccccn3)c3ccccc3c2=O)cc1	-0.5	2.1	-17.0	21.9	-9.8	4.0
O=C(CSc1nnc(-c2ccccc2)n1-c1ccccc1)c1cccs1	0.2	-67.2	35.4*	27.1	0.9	-2.4
Cc1ccc(-n2c(=O)c3cc4c(=O)n(-c5ccc(C)c(C)c5)c(=O)c4c(C(=O)c4ccc(C(=O)O)cc4)c3c2=O)cc1C	-0.7	63.8*	18.4	10.1	36.1	0.3
CCN(CC)C(=O)C1=C(C)N(Cc2ccc(F)cc2)C(=O)C(CC(=O)NCCCN(C)C)C1 (centres undefined)	-0.5	.	.	.	.	.
COc1ccc(NC(=O)C2(C)CCN2Cc2cccc(OC)c2F)cc1OC (centres undefined)	0.4	.	.	.	.	.
CCCCNC(=O)c1cc2c(=O)n3cccc(C)c3nc2n(Cc2ccccc2)c1=N	0.3	5.5	-14.2	20.5	74.8*	-0.1
O=C(NN1CCCCC1)c1cnn2c(C(F)F)cc(-c3ccccc3)nc12	-0.6	2.0	-17.6	3.8	-3.3	0.2
O=S(=O)(/C=C/c1cccc(Br)c1)N1CCOCC1	0.1	.	.	.	.	.
CCNC(=O)C1=C(O)c2sccc2N(C)S1(=O)=O	-0.6	36.6*	-4.3	3.9	-5.6	-1.2
COc1cc(/C=N/NC(=O)C2COc3ccccc3O2)ccc1O (centres undefined)	-0.2	1.6	-5.7	21.7	-15.3	-3.0
SMILES	TbMetRS inhib	eIF4E 4G PPI	p47phox inh	SUMO HTRF inh	14-3-3 Bad PPI	p97 inhibitor
NC1=NN(c2c(Cl)cc(Cl)cc2Cl)C(=O)C1	-0.2	.	.	.	.	.
Cc1cccc(NC(=O)c2cc3cc([N+](=O)[O-])ccc3s2)n1	-0.8	2.3	3.3	-4.6	89.3*	-0.4
COc1ccc(OC)c(CN2C(=O)CN(S(C)(=O)=O)CC2(C)C(=O)Nc2c(C)cccc2C)c1 (centres undefined)	-0.5	.	.	.	.	.
Cc1sc2ncnc(NCC(c3ccco3)N(C)C)c2c1C (centres undefined)	-0.5	3.5	-12.0	.	81.9*	-4.7
CC(C)Cc1nnc(NC(=O)c2ccc(-n3cncn3)c([N+](=O)[O-])c2)s1	1.4	.	.	.	.	.
COc1cc(CN2CCC(C(=O)N3CCC(C)CC3)CC2)cc(Br)c1O	0.1	2.6	-5.5	28.5	79.3*	0.1
COc1cccc2sc(Nc3nc4ccc(NC(C)=O)cc4s3)nc12	-0.6	6.2	-2.2	-43.0	80.1*[fluorescence artefact?]	1.6
CCN(CC)c1nc(SCC(=O)O)nc(N(CC)CC)n1	0.1	7.0	-4.9	7.6	9.2	14.6*
CN(CC(=O)NCCc1ccccc1)S(=O)(=O)c1cccs1	-1.5	-6.2	-7.8	23.0	25.8	0.1
Cc1ccc2c(c1)C1C=CCC1C(C(=O)NCCCN1CCOCC1)N2 (centres undefined)	-0.4	.	.	.	.	.
CCC(=O)Nc1c(C#N)c2nc3ccccc3nc2n1-c1ccc(C)cc1	0.0	.	.	.	.	.
c1ccc(CC2=NCCN2)cc1	-1.0	0.3	53.8*	4.0	-0.8	-5.8
c1ccc2c(c1)oc1c(Nc3ccc(CN4CCOCC4)cc3)ncnc12	0.1	-6.4	-13.0	34.0	78.8*	4.3
COc1cc(C2N=C(c3ccccc3)NO2)cc(Br)c1O (centres undefined)	-0.5	-3.2	+	0.8	-3.4	-4.4
O=C(O)c1ccccc1N/N=C\c1ccnc2ccccc12	-1.0	0.0	-48.2	-2.7	78.0*	-0.9
Cc1ccc(CNc2oc(-c3ccco3)nc2C#N)cc1	-0.5	-7.2	-6.4	4.8	-7.1	0.0
COc1ccc(/C=N/n2cnc3c([nH]c4ccc(Br)cc43)c2=O)cc1CN1CCOCC1	.	40.8*[fluorescence artefact?]	-4.2	-12.6	13.6	4.7
O=C(NCc1cccc(Cl)c1)C1Cc2c(-c3ccccc3)ccnc2O1 (centres undefined)	-0.1	.	.	.	.	.
CCOc1ccc(-c2nnc(SCC(=O)Nc3ccc4c(c3)c3ccccc3n4CC)n2N)cc1	-0.6	-48.0	28.1	47.9	73.3*	-4.1
O=c1/c(=C/c2ccc([N+](=O)[O-])cc2)sc2n1CCCN=2	-0.4	-0.1	-4.5	-12.8	79.5*	0.8
CN(C)CCCC(C)(O)C(C)(C)c1ccccc1 (centres undefined)	-0.8	1.3	5.6	4.7	-13.2	14.6*
COCCCNCCCOc1ccc(Cl)cc1Br	1.4	2.5	-19.4	5.2	73.9*	-0.3
Cc1noc(C)c1C(=O)N1CCCC(C)(C(=O)NS(=O)(=O)C2CC2)C1 (centres undefined)	-0.2	.	.	.	.	.
COC(=O)CSc1nc2sc3c(c2c(=O)[nH]1)CCC3	0.3	-4.1	76.5*	11.1	-1.7	6.6
O=C(Nc1ccc2nc(-c3cccnc3)[nH]c2c1)c1ccco1	0.0	-0.7	4.3	14.7	-8.5	6.3

High-throughput results deposited in PubChem BioAssay by several laboratories.
